This is an account of results in PubChem BioAssay.

SMILES strings stand for the structures. The source made the active and inactive calls.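 The calls were made as follows, unless noted: active = viability at or below 10% of carrier control in both of two separate runs; inconclusive = viability at or below 10% in only one of the two runs; inactive = the rest.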

Assay [1] in a line: reduced viability of SK-BR-3 breast cancer cells – cell-based, 24 h, human, pilot screen (AID 572).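 Also: compound exposure lasted between 18 and 24 h rather than exactly 24 h; 100% = carrier-treated control wells.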 The following applies: SK-BR-3 viability, CellTiter-Glo luminescence, at 10 µM, stronger effect = lower value. (In ATP-based viability assays light output follows the ATP content of the culture.)
Assay [2] in a line: HUVEC growth inhibition – cell-based, human, primary screen (AID 575;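 active = viability at or below 30% in both replicate assays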;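 also: 100% = median of untreated cell wells with 0.1% DMSO on each plate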). The following applies: HUVEC proliferation, CellTiter-Glo luminescence, 72 h; at 10 µM; stronger effect = lower value. In outline: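 System – primary HUVEC, no more than 12 passages · Medium – Low-serum (2% FBS) EBM, supplemented · Times – 72 h exposure, 37 °C, 5% CO2, 30 min RT equilibration · Measured by – luminescent ATP assay · Read-out – % viability relative to median vehicle-well signal on each plate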

A short description of assay [3]: H69AR cell proliferation blockers – human, duplicate replicates, primary screen (AID 580;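 active = viability at or under a set limit in both replicates, limit being median viability minus 3 SD, cut at about 48% in these data, passing the limit was not always enough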;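 also: 100% = mean luminescence of untreated wells and 0% = no signal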). To be noted: H69AR lung tumor cells viability, ATP luminescence, 72 h; at 10 µM; stronger effect = lower value.
Assay [4] is described as follows: MRP1 drug-resistance reversers in H69AR cells – cell-based, doxorubicin co-treatment, pilot screen (AID 601;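 active = viability loss from added drug above about 55%, and viability with drug at most 40%, in both replicates, limit read from the data, passing the limit was not always enough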). To be noted: CellTiter-Glo, 72 h, at 10 µM; for differential viability (reversal): stronger effect = higher value.
Assay [5] is described as follows: yeast transport mutant growth inhibition pilot in 384-well plates, post-Golgi transport modulator project (AID 636; in the data active = inhibition above about 31%). The following applies: absorbance 615 nm, about 18 h, stronger effect = higher value.
A short description of assay [6]: growth suppression of yeast trafficking mutant, preliminary HTS, modulators of trafficking downstream of Golgi apparatus project, 1536-format plate, OD 615 nm (AID 637; in the data active = inhibition above about 30%). To be noted: yeast transport mutant growth, absorbance 615 nm, 18 h; stronger effect = higher value.
Setting [7] is: H69AR cells + 2 uM doxorubicin, measured here: viability with 2 uM doxorubicin, stronger effect = lower value.
[8] abbreviates: H69AR cells, compound alone cytotoxicity.

Usually viability stands for a read-out of living cells in per cent, often relative to untreated cells. Usually inhibition stands for the drop in the measured response relative to a control, in per cent. Consider `Cc1cccc(N(C)C(=S)Oc2ccc3ccccc3c2)c1`, for which the viability was 89% (inactive) in assay [1]; 109% (inactive) in assay [2]; 97.1% (inactive) in assay [3]; 84.1% in assay [4] (setting [7]); 97.1% in assay [4] (setting [8]). In assay [4] (H69AR cells + 2 uM doxorubicin), the differential viability (reversal) is 13% (inactive). Moreover, the inhibition was 0.26% (inactive) in assay [5] and 1.83% (inactive) in assay [6].

As to `CCOC(=O)c1ccc(NC(=O)CCc2nc(-c3ccc(C)cc3)no2)cc1`, the viability in assay [1] is 85% (inactive); in assay [2], 38% (inactive); in assay [3], 94.3% (inactive); in assay [4] (setting [7]), 88.8%; in assay [4] (setting [8]), 94.3%. In addition, the differential viability (reversal) in assay [4] (H69AR cells + 2 uM doxorubicin) is 5.47% (inactive). For the same molecule, the values for the inhibition in assay [5] and in assay [6] were -3.29% (inactive) and 3.93% (inactive), respectively.

In the case of `CCCc1cc(=O)[nH]c(=S)[nH]1`, the viability in assay [1] was 101% (inactive); in assay [2] it was 97% (inactive); in assay [3], 84% (inactive); in assay [4] (setting [7]) it was 81.2%; in assay [4] (setting [8]), 84%. For the same molecule, the differential viability (reversal) in assay [4] (H69AR cells + 2 uM doxorubicin) was 2.76% (inactive). In addition, the inhibition is 0.78% (inactive) in assay [5] and 0.17% (inactive) in assay [6].

`CCCS(=O)(=O)N1CCCC(C(=O)NC(C)c2ccc3c(c2)OCCO3)C1` (centres undefined): the viability is 79% (inactive) in assay [1]; 71.3% (inactive) in assay [2]; 93.9% (inactive) in assay [3]; 87.8% in assay [4] (setting [7]); 93.9% in assay [4] (setting [8]). Further, the differential viability (reversal) in assay [4] (H69AR cells + 2 uM doxorubicin) was 6.12% (inactive). Further, the inhibition is -2.34% (inactive) in assay [5] and 0.49% (inactive) in assay [6].

Consider `COc1ccc(C2C3=C(CCCC3=O)Nc3nc(SCc4ccccc4)nn32)cc1OC` (centres undefined), for which the viability was 101% (inactive) in assay [1]; 121% (inactive) in assay [2]; 74.9% (inactive) in assay [3]; 96% in assay [4] (setting [7]); 74.9% in assay [4] (setting [8]). Further, the differential viability (reversal) in assay [4] (H69AR cells + 2 uM doxorubicin) is -21% (inactive). Further, the inhibition in assay [5] was -4.46% (inactive); in assay [6] it was 0.36% (inactive).

As for `Cc1onc(-c2c(F)cccc2Cl)c1C(=O)Nc1nc2c(s1)CCCC2`, the viability in assay [1] is 109% (inactive); in assay [2], 92.7% (inactive); in assay [3] it was 77.3% (inactive); in assay [4] (setting [7]), 104%; in assay [4] (setting [8]), 77.3%. The differential viability (reversal) in assay [4] (H69AR cells + 2 uM doxorubicin) was -27% (inactive). For the same molecule, the inhibition in assay [5] was -3.29% (inactive); in assay [6], -1.09% (inactive).

For the molecule `COc1ccc(C2c3c(oc4ccccc4c3=O)C(=O)N2Cc2ccncc2)cc1OC` (centres undefined), the viability in assay [1] was 91% (inactive); in assay [2] it was 96.7% (inactive); in assay [3], 93.7% (inactive); in assay [4] (setting [7]), 95.8%; in assay [4] (setting [8]), 93.7%. The differential viability (reversal) in assay [4] (H69AR cells + 2 uM doxorubicin) was -2.17% (inactive). The figures for the inhibition in assay [5] and in assay [6] were -7.84% (inactive) and 0.18% (inactive), respectively.

For `CCSCc1nnc(SCC(=O)Nc2cccc(SC)c2)n1C`, the viability is 66% (inactive) in assay [1]; 84.3% (inactive) in assay [2]; 90.3% (inactive) in assay [3]; 105% in assay [4] (setting [7]); 90.3% in assay [4] (setting [8]). In assay [4] (H69AR cells + 2 uM doxorubicin), the differential viability (reversal) is -14.9% (inactive). Moreover, the results for the inhibition in assay [5] and in assay [6] were -6.58% (inactive) and -0.18% (inactive), respectively.

On to `Cc1ccc(O)c(-c2cc(C(=O)Nc3ccc(S(=O)(=O)N4CC(C)OC(C)C4)cc3)[nH]n2)c1` (centres undefined), for which the viability was 92% (inactive) in assay [1]; 56.7% (inactive) in assay [2]; 34.8% (active) in assay [3]; 43.5% in assay [4] (setting [7]); 34.8% in assay [4] (setting [8]). Also, the differential viability (reversal) in assay [4] (H69AR cells + 2 uM doxorubicin) was -8.67% (inactive). Moreover, the inhibition is -11.1% (inactive) in assay [5] and -1.59% (inactive) in assay [6].

In the case of `O=S(=O)(NCc1ccc(Cl)cc1)c1cnc[nH]1`, the viability in assay [1] was 103% (inactive); in assay [2], 98.1% (inactive); in assay [3], 106% (inactive); in assay [4] (setting [7]), 82.7%; in assay [4] (setting [8]), 106%. Moreover, in assay [4] (H69AR cells + 2 uM doxorubicin), the differential viability (reversal) is 23.5% (inactive). The inhibition in assay [5] is -6.36% (inactive); in assay [6] it was -4.59% (inactive).

Turning to `CC(C)(C)NC(=O)CN(C(=O)C1CSC(=O)C1)c1ccc2c(c1)OCCO2` (centres undefined), the viability in assay [1] is 92% (inactive); in assay [2] it was 112% (inactive); in assay [3], 91.5% (inactive); in assay [4] (setting [7]), 92.6%; in assay [4] (setting [8]), 91.5%. In assay [4] (H69AR cells + 2 uM doxorubicin), the differential viability (reversal) was -1.13% (inactive). For the same molecule, the inhibition in assay [5] was 0.95% (inactive); in assay [6] it was -4.55% (inactive).

Consider `CC1CCCCC1NC(=O)COc1ccc(-n2cnnn2)cc1` (centres undefined), for which the viability in assay [1] was 100% (inactive); in assay [2] it was 103% (inactive); in assay [3], 101% (inactive); in assay [4] (setting [7]) it was 101%; in assay [4] (setting [8]), 101%. In addition, in assay [4] (H69AR cells + 2 uM doxorubicin), the differential viability (reversal) was -0.38% (inactive). For the same molecule, the figures for the inhibition in assay [5] and in assay [6] were 0% (inactive) and 0.73% (inactive), respectively.

With `Fc1cccc(NCc2cn3ccccc3n2)c1`, the viability in assay [1] is 81% (inactive); in assay [2] it was 105% (inactive); in assay [3] it was 87.6% (inactive); in assay [4] (setting [7]) it was 89.2%; in assay [4] (setting [8]), 87.6%. The differential viability (reversal) in assay [4] (H69AR cells + 2 uM doxorubicin) is -1.66% (inactive). The inhibition in assay [5] is -5% (inactive); in assay [6], 21.4% (inactive).

In the case of `Cc1nc(CNS(=O)(=O)c2cccc(F)c2)cs1`, the viability in assay [1] is 64% (inactive); in assay [2], 93.3% (inactive); in assay [3], 91.4% (inactive); in assay [4] (setting [7]), 90.1%; in assay [4] (setting [8]) it was 91.4%. Moreover, the differential viability (reversal) in assay [4] (H69AR cells + 2 uM doxorubicin) is 1.23% (inactive). The results for the inhibition in assay [5] and in assay [6] were -1.95% (inactive) and 12.1% (inactive), respectively.

`CCOc1cccc(C(=O)N(Cc2ccco2)C2CCS(=O)(=O)C2)c1` (centres undefined): the viability was 96% (inactive) in assay [1]; 109% (inactive) in assay [2]; 97.6% (inactive) in assay [3]; 89.5% in assay [4] (setting [7]); 97.6% in assay [4] (setting [8]). In assay [4] (H69AR cells + 2 uM doxorubicin), the differential viability (reversal) was 8.11% (inactive). Besides, the results for the inhibition in assay [5] and in assay [6] were -5.95% (inactive) and -1.09% (inactive), respectively.

For the molecule `COC(=O)c1[nH]c2ccc(C)cc2c1NC(=O)CN1CCC(C)CC1`, the viability was 101% (inactive) in assay [1]; 94.5% (inactive) in assay [2]; 92.5% (inactive) in assay [3]; 98.6% in assay [4] (setting [7]); 92.5% in assay [4] (setting [8]). Moreover, the differential viability (reversal) in assay [4] (H69AR cells + 2 uM doxorubicin) was -6.15% (inactive). The inhibition is -4.27% (inactive) in assay [5] and -2.73% (inactive) in assay [6].

On to `CN(Cc1ccccc1)C(=O)c1cc(-c2ccc(Br)cc2)on1`, for which the viability is 80% (inactive) in assay [1]; 94.2% (inactive) in assay [2]; 103% (inactive) in assay [3]; 95.3% in assay [4] (setting [7]); 103% in assay [4] (setting [8]). In assay [4] (H69AR cells + 2 uM doxorubicin), the differential viability (reversal) was 7.97% (inactive). For the same molecule, the inhibition was -4% (inactive) in assay [5] and -3.45% (inactive) in assay [6].

Take `O=C(NCc1ccc2c(c1)OCO2)C1CCC(CNS(=O)(=O)c2ccccc2)CC1` (centres undefined): the viability in assay [1] was 92% (inactive); in assay [2], 78.9% (inactive); in assay [3], 92.2% (inactive); in assay [4] (setting [7]), 93.7%; in assay [4] (setting [8]), 92.2%. The differential viability (reversal) in assay [4] (H69AR cells + 2 uM doxorubicin) was -1.49% (inactive). Also, the inhibition in assay [5] was 0.52% (inactive); in assay [6] it was 1.15% (inactive).
